Measured values: paper PMC11522000 (Nature Microbiology, 2024)
Entries after “also recorded” stand apart in the source; their conditions may differ.

Legend:
hCav1.2 = hCav1.2 (Homo sapiens, UniProt Q13936); assay: Patch clamp Cav1.2 Quattro; assay type: cell-based
Outline: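 Each channel was stably expressed in HEK293 cells and tested by patch clamp with a 7-point concentration-response.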

C. parvum [1] = assay: Live imaging of C. parvum in HCT-8 cells; assay type: cell-based, Cryptosporidium parvum; conditions: compound at 3 h post infection
[2] = Stability in intestinal S9 fraction; assay type: in vitro ADME; conditions: dog
Outline: (§1)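 Test compound added to intestinal S9 fraction of each species to start the reaction. Incubated in a shaking water bath at 37 °C, with samples taken at sequential timepoints. Samples quenched with ice-cold acetonitrile and analysed by LC-MS/MS. Half-life calculated from the rate of parent compound depletion.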

liver and duodenum = assay: In vivo rat Comet assay; conditions: up to 2000 mg/kg/day
Outline: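 Liver and duodenum were sampled near Tmax after the second dose for the Comet assay.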

C. parvum [3] = assay: Time-kill assay, nanoluciferase-expressing C. parvum; assay type: cell-based, Cryptosporidium parvum
Plasma stability = assay type: in vitro ADME; conditions: dog
Outline: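 Test compound was added to plasma and incubated at 37 °C in a shaking water bath, with samples taken at sequential timepoints. Samples were quenched with ice-cold acetonitrile and analysed by LC-MS/MS, and half-life was calculated from the depletion rate.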

[4] = In vivo pharmacokinetics, all tested preclinical species; conditions: male, mouse, rat, dog, plasma, po
Outline: (§2)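 Animals were male C57BL/6 mice (8–10 weeks), Wistar rats (8–10 weeks) and beagle dogs (12–14 weeks). Each received oral and i.v. doses, with plasma sampling for PK parameters.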

[5] = Stability in intestinal S9 fraction; assay type: in vitro ADME; conditions: rat
Outline: as §1

C. parvum [6] = assay: DNA synthesis; assay type: cell-based, Cryptosporidium parvum; conditions: compound at 3 h post infection, EdU at 9 h
Outline: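 HCT-8 cells were seeded at 5,000–25,000 per well on fibronectin-coated glass-bottom plates to reach 90–100% confluence, then infected with triggered oocysts. After 3 h at 37 °C, test compound or controls were added (DMSO neutral, cladosporin active) and incubation continued to about 9 h post infection. EdU was detected, vacuoles stained with VVL and nuclei with Hoechst, and wells imaged with a 40x objective.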

C. parvum [7] = assay: Host cell invasion assay; assay type: cell-based, Cryptosporidium parvum; conditions: HCT-8, 3 h; EDI048 and KDU731 20 µM, wiskostatin 11.3 µM
Outline: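 HCT-8 monolayers were 95–100% confluent. Compounds were added at twice the final concentration 1 h before infection with 50,000 primed oocysts per well. Plates were kept 3 h at 37 °C, 5% CO2, then washed with PBS-0.1% Tween 20, fixed in 4% PFA for 15 min at room temperature, permeabilized with 0.25% Triton X-100 and blocked in 4% BSA. Vacuoles were stained with fluorescein-VVL and nuclei with Hoechst, then imaged.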

[8] = 2 weeks GLP dog toxicology study with toxicokinetics; assay type: in vivo; conditions: for AUC(0-t): AUC0-8, dog
human PXR = assay: PXR reporter gene assay; assay type: in vitro ADME
Outline: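 CYP3A4 transactivation was measured in the human hepatoma line DPX-2, which overexpresses human PXR and carries a CYP3A4 promoter-luciferase reporter.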

[9] = In vivo pharmacokinetic analysis; parameters: species or system mouse
Outline: as §2

[10] = Stability in intestinal S9 fraction; assay type: in vitro ADME, calf; conditions: bovine
Outline: as §1

[11] = In vivo pharmacokinetic analysis; parameters: species or system rat; conditions: portal vein cannulated rats, oral
Cytotoxicity assay = assay type: cell-based, human; conditions: human, HepG2 cells (ATCC CRL-10741), HepG2 CC50, 96 h
ATM = ATM (Homo sapiens, UniProt Q13315); assay: Kinase assay panel; assay type: biochemical
Lipophilicity = assay type: physicochemical
[12] = Neonatal calf pharmacokinetics; assay type: in vivo; conditions: bovine, plasma, po, 10 mg/kg
Outline: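 Calves were dosed orally at 10 mg/kg birth weight every 12 h, at least 2 h after feeding. On day 1, blood was drawn before dosing and at several timepoints up to 12 h.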

[13] = In vivo pharmacokinetic analysis; conditions: male, Beagle, dog, plasma
Outline: as §2

C. parvum [14] = assay: Neonatal calf efficacy study; assay type: in vivo, neonatal calves
Outline: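 Infected neonatal calves received test compound orally by dosing syringe every 12 h for 7 days at 10 mg/kg birth weight, at least 2 h after feeding. Controls were vehicle-treated calves. The negative-control calf was sham-challenged so staff stayed blinded during dosing, clinical scoring of faecal consistency and faecal qPCR for oocysts.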

[15] = Hepatocytes metabolic stability; assay type: in vitro ADME; conditions: rat
Outline: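 Test compound was incubated with liver microsomes or hepatocytes of each species, and parent depletion was quantified by LC-MS/MS. From this, in vitro half-life and intrinsic clearance were derived, along with predicted metabolic clearance and hepatic extraction ratio.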

Plasma protein binding = assay type: in vitro ADME; conditions: rat
[16] = male, C57BL/6, mouse, plasma, iv, 1 mg/kg
[17] = male, C57BL/6, mouse, plasma, po, 10 mg/kg

Chain of ATM (Q13315 whole entry): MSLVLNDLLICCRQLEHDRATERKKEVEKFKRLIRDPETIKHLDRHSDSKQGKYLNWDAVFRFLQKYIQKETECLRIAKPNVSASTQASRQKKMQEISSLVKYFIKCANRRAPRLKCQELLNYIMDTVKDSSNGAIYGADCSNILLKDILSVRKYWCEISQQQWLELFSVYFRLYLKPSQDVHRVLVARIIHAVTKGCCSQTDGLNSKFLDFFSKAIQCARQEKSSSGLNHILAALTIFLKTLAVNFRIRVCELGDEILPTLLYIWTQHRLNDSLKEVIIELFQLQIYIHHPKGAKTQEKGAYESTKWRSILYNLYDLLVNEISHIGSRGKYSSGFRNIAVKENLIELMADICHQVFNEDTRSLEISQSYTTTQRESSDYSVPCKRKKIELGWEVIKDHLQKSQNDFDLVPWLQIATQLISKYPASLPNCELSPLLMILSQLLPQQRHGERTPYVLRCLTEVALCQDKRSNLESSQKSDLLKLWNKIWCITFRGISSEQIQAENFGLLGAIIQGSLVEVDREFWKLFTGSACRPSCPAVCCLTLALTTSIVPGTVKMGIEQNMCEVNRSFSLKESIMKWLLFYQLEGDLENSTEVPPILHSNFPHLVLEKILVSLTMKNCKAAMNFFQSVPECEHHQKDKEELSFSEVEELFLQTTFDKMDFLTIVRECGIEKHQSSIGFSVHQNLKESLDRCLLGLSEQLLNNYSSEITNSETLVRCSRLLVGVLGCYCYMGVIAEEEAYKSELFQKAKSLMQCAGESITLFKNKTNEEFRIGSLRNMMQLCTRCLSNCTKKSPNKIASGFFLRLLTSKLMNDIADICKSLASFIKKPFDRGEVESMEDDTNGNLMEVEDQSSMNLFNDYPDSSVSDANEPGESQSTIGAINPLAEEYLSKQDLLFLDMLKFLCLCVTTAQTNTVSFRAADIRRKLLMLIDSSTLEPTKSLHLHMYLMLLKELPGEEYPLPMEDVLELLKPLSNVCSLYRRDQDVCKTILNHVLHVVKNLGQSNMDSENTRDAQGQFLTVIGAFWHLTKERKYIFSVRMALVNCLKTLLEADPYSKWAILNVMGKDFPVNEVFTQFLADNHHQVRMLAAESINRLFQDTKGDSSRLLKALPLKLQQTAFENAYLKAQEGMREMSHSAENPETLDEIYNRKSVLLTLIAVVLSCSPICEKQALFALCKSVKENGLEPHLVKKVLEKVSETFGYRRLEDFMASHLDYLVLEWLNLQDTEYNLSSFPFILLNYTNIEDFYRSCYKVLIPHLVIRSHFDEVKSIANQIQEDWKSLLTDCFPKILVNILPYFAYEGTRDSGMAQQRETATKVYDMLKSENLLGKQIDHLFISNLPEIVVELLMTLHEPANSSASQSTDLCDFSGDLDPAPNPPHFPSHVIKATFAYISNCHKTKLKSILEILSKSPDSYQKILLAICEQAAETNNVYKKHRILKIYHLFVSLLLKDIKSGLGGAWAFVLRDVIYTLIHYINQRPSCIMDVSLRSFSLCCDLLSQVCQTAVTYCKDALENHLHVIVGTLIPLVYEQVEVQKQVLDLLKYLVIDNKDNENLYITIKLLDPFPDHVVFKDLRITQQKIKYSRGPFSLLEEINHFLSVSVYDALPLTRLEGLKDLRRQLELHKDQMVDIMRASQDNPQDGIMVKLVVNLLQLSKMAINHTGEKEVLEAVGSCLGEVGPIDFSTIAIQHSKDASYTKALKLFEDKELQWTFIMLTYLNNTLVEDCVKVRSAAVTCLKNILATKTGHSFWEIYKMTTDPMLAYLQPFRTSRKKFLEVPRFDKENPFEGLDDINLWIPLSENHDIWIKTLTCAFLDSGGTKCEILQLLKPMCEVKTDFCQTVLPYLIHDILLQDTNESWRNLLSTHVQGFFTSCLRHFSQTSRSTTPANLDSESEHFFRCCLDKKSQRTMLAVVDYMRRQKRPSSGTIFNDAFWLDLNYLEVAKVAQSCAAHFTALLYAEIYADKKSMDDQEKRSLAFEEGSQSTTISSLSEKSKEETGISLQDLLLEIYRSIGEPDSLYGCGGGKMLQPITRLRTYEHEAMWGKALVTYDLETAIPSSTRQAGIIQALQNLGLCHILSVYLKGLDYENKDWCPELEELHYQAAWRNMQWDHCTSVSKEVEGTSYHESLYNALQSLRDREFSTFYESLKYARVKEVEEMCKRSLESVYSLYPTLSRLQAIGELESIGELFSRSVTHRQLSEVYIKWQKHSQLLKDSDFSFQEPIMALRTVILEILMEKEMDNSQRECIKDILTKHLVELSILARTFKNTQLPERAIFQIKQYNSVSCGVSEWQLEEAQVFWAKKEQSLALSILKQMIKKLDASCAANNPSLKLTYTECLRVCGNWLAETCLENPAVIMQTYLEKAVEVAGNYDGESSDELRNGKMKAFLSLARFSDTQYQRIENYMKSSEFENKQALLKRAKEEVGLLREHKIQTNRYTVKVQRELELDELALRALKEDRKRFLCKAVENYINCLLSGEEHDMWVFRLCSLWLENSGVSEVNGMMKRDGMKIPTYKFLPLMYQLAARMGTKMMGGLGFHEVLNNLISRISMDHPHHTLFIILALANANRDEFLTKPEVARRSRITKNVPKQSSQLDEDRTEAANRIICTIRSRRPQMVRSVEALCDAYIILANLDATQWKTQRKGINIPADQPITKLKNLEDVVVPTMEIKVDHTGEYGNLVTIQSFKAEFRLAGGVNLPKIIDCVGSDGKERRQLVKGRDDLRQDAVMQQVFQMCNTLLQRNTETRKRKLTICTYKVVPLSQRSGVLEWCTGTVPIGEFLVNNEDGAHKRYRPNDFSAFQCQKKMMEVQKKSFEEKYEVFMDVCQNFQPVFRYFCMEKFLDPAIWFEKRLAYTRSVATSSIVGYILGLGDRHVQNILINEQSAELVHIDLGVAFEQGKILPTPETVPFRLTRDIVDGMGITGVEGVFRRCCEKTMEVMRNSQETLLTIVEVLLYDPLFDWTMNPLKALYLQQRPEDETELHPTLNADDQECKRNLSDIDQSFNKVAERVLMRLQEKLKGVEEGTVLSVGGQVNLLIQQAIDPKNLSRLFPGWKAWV

**Q.** For `CNC(=O)c1ccc(-c2cnn3ccc(C(=O)N(C)c4ccc(Cl)c(C(=O)OC)c4)cc23)cc1` [EDI048, methyl 2-chloro-5-(N-methyl-3-(4-(methylcarbamoyl)phenyl)pyrazolo[1,5-a]pyridine-5-carboxamido)benzoate], which IC50 (hCav1.2) is on record?
**A.** > 50 µM

**Q.** What about the “live imaging of infected HCT-8 cells” value (C. parvum [1]) of the same compound?
**A.** parasites were arrested at the meront stage, preventing egress

**Q.** And the half-life [2]?
**A.** > 4 h

**Q.** What about the “In vivo rat Comet assay” value (liver and duodenum) of the same compound?
**A.** Negative^e

**Q.** And the “concentration achieving maximum rate of parasite elimination” value (C. parvum [3])?
**A.** ≥ 27 nM

**Q.** And the “Plasma T1/2” value (Plasma stability)?
**A.** > 2 h

**Q.** And the half-life (Plasma stability; Plasma T1/2, dog plasma)?
**A.** > 4 h

**Q.** What about the bioavailability [4] of the same compound?
**A.** 0.4 to 5.6%

**Q.** What about the half-life [5] of the same compound?
**A.** > 4 h

**Q.** What about the “DNA synthesis (EdU incorporation)” value (C. parvum [6]) of the same compound?
**A.** does not affect DNA synthesis

**Q.** What about the sporozoite invasion (C. parvum [7]) of the same compound?
**A.** inactive; also recorded: does not affect sporozoite invasion

**Q.** And the NOAEL at 14 days ([8]; both, beagle, dog, in vivo, po)?
**A.** 1000 mg/kg/day

**Q.** And the Tmax ([8]; both, beagle, dog, plasma, oral, dog toxicity study)?
**A.** ≤ 1.25 h

**Q.** What about the AUC(0-t) ([8]; both, beagle, dog, plasma, po, 1000 mg/kg/day, EDI048 1000 mg/kg/day, day 1) of the same compound?
**A.** 459 ng·h/mL

**Q.** What about the AUC(0-t) ([8]; both, beagle, dog, plasma, po, 1000 mg/kg/day, EDI048 1000 mg/kg/day, day 14) of the same compound?
**A.** 634 ng·h/mL

**Q.** What about the Cmax ([8]; both, beagle, dog, plasma, po, 1000 mg/kg/day, Cmax, dog, EDI048 1000 mg/kg/day, day 14) of the same compound?
**A.** 169 ng/mL

**Q.** What about the Tmax ([8]; both, beagle, dog, plasma, po, 1000 mg/kg/day, dog, EDI048 1000 mg/kg/day, day 1) of the same compound?
**A.** 0.95 h

**Q.** What about the Tmax ([8]; both, beagle, dog, plasma, po, 1000 mg/kg/day, dog, EDI048 1000 mg/kg/day, day 14) of the same compound?
**A.** 0.75 h

**Q.** What about the “cardiovascular findings in dogs” value ([8]; up to 1000 mg/kg/day) of the same compound?
**A.** no EDI048-related cardiovascular findings

**Q.** What about the “induction of human pregnane X receptor” value (human PXR) of the same compound?
**A.** did not induce human pregnane X receptor

**Q.** And the AUC [9, 16]?
**A.** 0.668 µM·h

**Q.** What about the Vd [9, 16] of the same compound?
**A.** 1.05 L/kg

**Q.** What about the clearance [9, 16] of the same compound?
**A.** 66.7 mL/min/kg

**Q.** And the half-life [9, 16]?
**A.** 0.43 h

**Q.** What about the AUC [9, 17] of the same compound?
**A.** 0.0204 µM·h

**Q.** And the Cmax [9, 17]?
**A.** 8.4 nM

**Q.** And the Tmax [9, 17]?
**A.** 1 h

**Q.** And the bioavailability [9, 17]?
**A.** 0.4%

**Q.** And the Cmax ([9]; mouse, oral 1 mg/kg)?
**A.** <LLOQ

**Q.** And the Cmax ([9]; mouse, oral 3 mg/kg)?
**A.** <LLOQ

**Q.** And the half-life [10]?
**A.** 2.92 h

**Q.** What about the “portal vein concentration relative to systemic levels” value [11] of the same compound?
**A.** ~ 40 fold

**Q.** And the CC50 at 96 h (Cytotoxicity assay)?
**A.** 28.1 µM

**Q.** And the IC50 (ATM)?
**A.** 0.445 µM

**Q.** What about the “selectivity ATM over CpPI(4)K inhibition” value (ATM) of the same compound?
**A.** > 100 fold

**Q.** What about the logD (Lipophilicity) of the same compound?
**A.** 2.7

**Q.** What about the logP (Lipophilicity) of the same compound?
**A.** 3.65

**Q.** And the Tmax ([12]; infected calves with diarrhea)?
**A.** 12 h

**Q.** What about the Tmax ([12]; uninfected healthy calves) of the same compound?
**A.** 2 h

**Q.** And the AUC ([13]; iv, 0.1 mg/kg)?
**A.** 0.0779 µM·h

**Q.** What about the Vd ([13]; iv, 0.1 mg/kg) of the same compound?
**A.** 1.54 L/kg

**Q.** And the clearance ([13]; iv, 0.1 mg/kg)?
**A.** 45.7 mL/min/kg

**Q.** And the half-life ([13]; iv, 0.1 mg/kg)?
**A.** 0.56 h

**Q.** What about the AUC ([13]; po, 0.3 mg/kg) of the same compound?
**A.** 0.0118 µM·h

**Q.** What about the Cmax ([13]; po, 0.3 mg/kg) of the same compound?
**A.** 5.2 nM

**Q.** And the Tmax ([13]; po, 0.3 mg/kg)?
**A.** 0.75 h

**Q.** And the bioavailability ([13]; po, 0.3 mg/kg)?
**A.** 5.6%

**Q.** What about the tolerability in calves (C. parvum [14]; 10 mg kg^−1 every 12 h, 7 days) of the same compound?
**A.** tolerated the full 7 day course of EDI048 treatment without compound-related abnormalities

**Q.** And the “faecal consistency vs vehicle-treated calves” value (C. parvum [14]; P < 0.0001)?
**A.** improved faecal consistency

**Q.** What about the “faecal oocyst shedding vs vehicle-treated calves” value (C. parvum [14]; P = 0.0062) of the same compound?
**A.** shed significantly fewer oocysts

**Q.** What about the “emergence of resistance during treatment” value (C. parvum [14]; calf model) of the same compound?
**A.** resistance did not emerge

**Q.** And the “time to signs of resolution of diarrhea” value (C. parvum [14]; post treatment)?
**A.** ≤ 48 h

**Q.** And the “recrudescence after cessation of treatment” value (C. parvum [14]; up to 7 days)?
**A.** No recrudescence of infection

**Q.** For `CN(C(=O)c1ccn2ncc(-c3ccc(C(N)=O)cc3)c2c1)c1ccc(C#N)cn1` [KDU731, 3–(4-carbamoylphenyl)-N-(5-cyanopyridin-2-yl)-N-methylpyrazolo [1,5-a]pyridine-5-carboxamide, reference compound], which “Hepatocytes ER” value [15] is on record?
**A.** 36%

**Q.** What about the hepatocyte CLint ([15]; hepatocytes) of the same compound?
**A.** 6.9 µL/min/1e6 cells

**Q.** And the “% Plasma protein binding” value (Plasma protein binding)?
**A.** 87.7%

**Q.** And the sporozoite invasion (C. parvum [7])?
**A.** inactive
